Experimental data as given in ChEMBL document CHEMBL1154772, “Synthesis and in vitro evaluation of N-substituted maleimide derivatives as selective monoglyceride lipase inhibitors” (J Med Chem, 2009).

Legend:
[1] = organism: Homo sapiens; assay: Selectivity ratio of IC50 for human FAAH to IC50 for human MGL
How it was run: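 Ratio of IC50 against human FAAH ([3H]anandamide hydrolysis) to IC50 against purified human MGL ([3H]-2-OG hydrolysis), each from three independent experiments in duplicate.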

[2] = molecular target: T1, Monoglyceride lipase (Homo sapiens) (UniProt Q99685); assay: Inhibition of [3H]2-OG binding to human MGL at 20 times IC50 treated for 1 hr before addition of 2-OG by liquid scintillation counting
T1 sequence (whole entry): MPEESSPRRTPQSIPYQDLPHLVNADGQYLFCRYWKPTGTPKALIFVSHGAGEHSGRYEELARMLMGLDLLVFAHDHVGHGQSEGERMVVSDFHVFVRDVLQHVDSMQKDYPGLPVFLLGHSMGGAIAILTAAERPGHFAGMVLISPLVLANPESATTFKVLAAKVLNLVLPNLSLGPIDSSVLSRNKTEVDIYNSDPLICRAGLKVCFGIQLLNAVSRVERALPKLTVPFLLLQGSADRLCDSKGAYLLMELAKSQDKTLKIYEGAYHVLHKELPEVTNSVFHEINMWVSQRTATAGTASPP

[3] = molecular target: T2, Monoglyceride lipase (Homo sapiens, UniProt Q99685); assay: Inhibition of human MGL
T2 sequence (Q99685 whole entry): T1 sequence (whole entry)
How it was run: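 Purified recombinant human MGL (5 ng) in 50 mM Tris pH 8.0, 0.1% BSA with compound or DMSO vehicle. [3H]-2-OG (10 μM) hydrolysis run 10 min at 37 °C, stopped with ice-cold methanol-chloroform 1:1. Aqueous-phase radioactivity read by liquid scintillation, no-enzyme blanks subtracted.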

Ratio IC50 [1]: 0.002 | inhibition [2]: 26% | IC50 [3]: 6.31 µM
Structure (SMILES): CCCCC/C=C\C/C=C\C/C=C\C/C=C\CCCC(=O)C(F)(F)F [ARACHIDONYL TRIFLUOROMETHYLKETONE]
